Experimental data: ChEMBL document CHEMBL1133703, “Inhibitors of topoisomerase II based on the benzodiimidazole and dipyrroloimidazobenzimidazole ring systems: controlling DT-diaphorase reductive inactivation with steric bulk” (2000)

What was measured:
Format in all cases: functional
Conditions in all cases: Homo sapiens
NSCLC = experiment: Lethal concentration was determined against NSC lung cancer cell line
Outline: (§1)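 NCI 60-cell-line in vitro screen run at the National Cancer Institute on a submitted sample of about 5 mg. The screen yields mean graph data: LC50 (50% lethal concentration), GI50 and TGI. The LC50 values reported are averages over the cell lines of each cancer type.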

[1] = test system: Panel leukemia (Carcinoma cell lines); experiment: Lethal concentration was determined against Leukemia cell line; outline: as §1
CNS carcinoma cell = experiment: Lethal concentration was determined against CNS cancer cell line; outline: as §1
Renal cancer cell line = experiment: Lethal concentration was determined against Renal cancer cell line; outline: as §1
Ovarian carcinoma cell = experiment: Lethal concentration was determined against Ovarian cancer cell line; outline: as §1
Melanoma cell = experiment: Lethal concentration was determined against Melanoma cell line; outline: as §1
Colon carcinoma cell = experiment: Lethal concentration was determined against Colon cancer cell line; outline: as §1

SMILES | LC50 (NSCLC) [µM] | LC50 (50% lethal concentration) [1] [µM] | LC50 (CNS carcinoma cell) [µM] | LC50 (50% lethal concentration) (Renal cancer cell line) [µM] | LC50 (50% lethal concentration) (Ovarian carcinoma cell) [µM] | LC50 (50% lethal concentration) (Melanoma cell) [µM] | LC50 (Colon carcinoma cell) [µM]
Cn1c(CCl)nc2c1C(=O)c1c(nc(CCl)n1C)C2=O | 4.47 | 4.37 | 5.01 | 6.31 | 10 | 5.01 | –
Cc1nc2c(n1C)C(=O)c1c(nc(CCl)n1C)C2=O | 12.3 | 12.9 | 15.8 | 15.8 | 25.1 | 5.89 | 6.31
CC(=O)NC1=C(C)C(=O)c2c(nc3n2CCC3OC(C)=O)C1=O (centres undefined) | 20 | 100 | 25.1 | 15.8 | 15.8 | 12.6 | 31.6
O=C1c2nc3n(c2C(=O)c2c1nc1n2CCC1)CCC3 | 39.8 | 100 | 63.1 | 79.4 | 50.1 | 15.8 | 50.1
CC(=O)OC1CCn2c1nc1c2C(=O)c2c(nc3n2CCC3OC(C)=O)C1=O (centres undefined) | 3.98 | 2.51 | 3.16 | 6.31 | 3.98 | 2.57 | 3.8
